Results published in ChEMBL document CHEMBL1121617, “Antihypertensive ureidopiperidines” (1980).
Calls of active or inactive are those of the source. No cut-off for these calls is given here.

Tests used:
Rattus norvegicus [1] = assay: The percent fall in systolic blood pressure at 1.5 / 4 hr after peroral administration of 40 mg/kg in conscious renal hypertensive rats (RHR).; type: functional, Artery; conditions: route oral
Method in brief: (§1)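 Conscious renal hypertensive rats, four per group, dosed orally. Starting systolic pressures were 160–200 mmHg. Percentage fall in systolic pressure was taken at 1.5 and/or 4 h after dosing. Falls under 10% were scored as ±.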

Rattus norvegicus [2] = assay: The percent fall in systolic blood pressure at 1.5 / 4 hr after peroral administration of 25 mg/kg in DOCA/saline hypertensive rats at 24 hr; Non significant, p>0.05; type: functional, organism-based; design: dose 25 mg/kg; conditions: Artery, at 25 mg/kg
Rattus norvegicus [3] = assay: The percent fall in systolic blood pressure at 1.5 / 4 hr after peroral administration of 25 mg/kg in DOCA/saline hypertensive rats at 2 hr; type: functional, Artery; conditions: route oral
Method in brief: (§2)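 DOCA/saline hypertensive rats, four per group, dosed orally at 50, 25 or 10 mg/kg. Mean starting systolic pressure was recorded for each group. Systolic pressure was then read 2, 6 and 24 h after dosing and reported as percentage fall from the starting value.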

Rattus norvegicus [4] = assay: The percent fall in systolic blood pressure at 1.5 / 4 hr after peroral administration of 50 mg/kg in DOCA/saline hypertensive rats at 24 hr; type: functional, Artery; conditions: route oral; method in brief: as §2
Rattus norvegicus [5] = assay: The percent fall in systolic blood pressure at 1.5 / 4 h after peroral administration of 50 mg/kg in DOCA/saline hypertensive rats at 2 hr; type: functional, Artery; conditions: route oral
Rattus norvegicus [6] = assay: The percent fall in systolic blood pressure at 1.5 / 4 hr after peroral administration of 10 mg/kg in DOCA/saline hypertensive rats at 24 hr; Non significant; type: functional, organism-based; design: dose 10 mg/kg; conditions: Artery, at 10 mg/kg
Rattus norvegicus [7] = assay: The percent fall in systolic blood pressure at 1.5 / 4 hr after peroral administration of 10 mg/kg in DOCA/saline hypertensive rats at 2 hr; type: functional, Artery; conditions: route oral; method in brief: as §2
Rattus norvegicus [8] = assay: The percent fall in systolic blood pressure at 1.5 / 4 hr after peroral administration of 10 mg/kg in DOCA/saline hypertensive rats at 6 hr; type: functional, Artery; conditions: route oral; method in brief: as §2
Rattus norvegicus [9] = assay: The percent fall in systolic blood pressure at 1.5 / 4 hr after peroral administration of 50 mg/kg in DOCA/saline hypertensive rats at 6 hr; type: functional, Artery; conditions: route oral
Rattus norvegicus [10] = assay: Starting systolic blood pressure at dose of 10 mg/kg; type: functional, Artery; method in brief: as §2
Rattus norvegicus [11] = assay: Starting systolic blood pressure at dose of 25 mg/kg; type: functional, Artery; method in brief: as §2
Rattus norvegicus [12] = assay: Starting systolic blood pressure at dose of 50 mg/kg in rat; type: functional, Artery
Method in brief: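 Mean systolic blood pressure before dosing for each group of four DOCA/saline hypertensive rats given 50 mg/kg orally. It indicates how far hypertension was established.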

Rattus norvegicus [13] = assay: The percent fall in systolic blood pressure at 1.5 / 4 hr after peroral administration of 25 mg/kg in DOCA/saline hypertensive rats at 6 hr; type: functional, Artery; conditions: route oral; method in brief: as §2
Rattus norvegicus [14] = assay: The percent fall in systolic blood pressure at 1.5 / 4 hr after peroral administration of 10 mg/kg in DOCA/saline hypertensive rats at 6 h; Non significant, p>0.05; type: functional, organism-based; design: dose 10 mg/kg; conditions: Artery, at 10 mg/kg; method in brief: as §2
Rattus norvegicus [15] = assay: The percent fall in systolic blood pressure at 1.5 / 4 hr after peroral administration of 50 mg/kg in DOCA/saline hypertensive rats at 24 hr; Non significant; type: functional, organism-based; design: dose 50 mg/kg; conditions: Artery, at 50 mg/kg
Rattus norvegicus [16] = assay: The percent fall in systolic blood pressure at 1.5 / 4 hr after peroral administration of 10 mg/kg in DOCA/saline hypertensive rats at 24 hr; Non significant, p>0.05; type: functional, organism-based; design: dose 10 mg/kg; conditions: Artery, at 10 mg/kg; method in brief: as §2
Rattus norvegicus [17] = assay: Percent fall in systolic blood pressure at 1.5 / 4 hr after peroral administration of 50 mg/kg in DOCA/saline hypertensive rats at 6 h; Non significant; type: functional, organism-based; design: dose 50 mg/kg; conditions: Artery, at 50 mg/kg
Rattus norvegicus [18] = assay: The percent fall in systolic blood pressure at 1.5 / 4 hr after peroral administration of 50 mg/kg in DOCA/saline hypertensive rats at 2 hr; Non significant; type: functional, organism-based; design: dose 50 mg/kg; conditions: Artery, at 50 mg/kg
Rattus norvegicus [19] = assay: The percent fall in systolic blood pressure at 1.5 / 4 h after peroral administration of 50 mg/kg in conscious DOCA/saline hypertensive rats at 24 hr; Non significant; type: functional, organism-based; design: dose 50 mg/kg; conditions: Artery, at 50 mg/kg; method in brief: as §2
Rattus norvegicus [20] = assay: The percent fall in systolic blood pressure at 1.5 / 4 hr after peroral administration of 25 mg/kg in DOCA/saline hypertensive rats at 24 hr; type: functional, Artery; conditions: route oral; method in brief: as §2
Rattus norvegicus [21] = assay: The percent fall in systolic blood pressure at 1.5 / 4 hr after peroral administration of 75 mg/kg in conscious renal hypertensive rats (RHR).; type: functional, Artery; conditions: route oral; method in brief: as §1
Rattus norvegicus [22] = assay: The percent fall in systolic blood pressure after peroral administration of 50 mg/kg in DOCA/saline hypertensive rats at 24 hr; conditions: route oral
Rattus norvegicus [23] = assay: The percent fall in systolic blood pressure at 1.5 / 4 hr after peroral administration of 10 mg/kg in DOCA/saline hypertensive rats at 24 hr; type: functional, Artery; conditions: route oral
Rattus norvegicus [24] = assay: The percent fall in systolic blood pressure at 1.5 / 4 hr after peroral administration of 50 mg/kg in conscious renal hypertensive rats (RHR).; type: functional, Artery; conditions: route oral
Method in brief: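 Conscious renal hypertensive rats, four per group, with starting systolic pressures of 160-200 mmHg, were given a single oral dose. The value is the percentage fall in systolic pressure at 1.5 h, 4 h, or both after dosing. Falls below 10% are reported as ±.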

| Structure (SMILES) | Fall (Rattus norvegicus [2]) | Fall (Rattus norvegicus [3]) [%] | Fall (Rattus norvegicus [4]) [%] | Fall (Rattus norvegicus [5]) [%] | Fall (Rattus norvegicus [7]) [%] | Fall (Rattus norvegicus [8]) [%] | Fall (Rattus norvegicus [9]) [%] | SP (Rattus norvegicus [10]) [mmHg] | SP (Rattus norvegicus [11]) [mmHg] | SP (Rattus norvegicus [12]) [mmHg] | Fall (Rattus norvegicus [13]) [%] | Fall (Rattus norvegicus [16]) | other results |
| --- | --- | --- | --- | --- | --- | --- | --- | --- | --- | --- | --- | --- | --- |
| O=C(NC1CCN(CCc2c[nH]c3ccccc23)CC1)c1ccccc1 [INDORAMIN] | inactive | 25 | 38 | 41 | 33 | 31 | 45 | 197 | 178 | 198 | 29 |  | Activity (Rattus norvegicus [1]): 38; Fall (Rattus norvegicus [6]): inactive |
| O=C(NC(=O)c1ccccc1)NC1CCN(CCCC(=O)c2ccccc2)CC1 | Not significant | 28 |  | 21 | 22 |  |  | 173 | 178 | 169 | 26 | Not significant | Fall (Rattus norvegicus [14]): Not significant; Fall (Rattus norvegicus [15]): Not significant; Fall (Rattus norvegicus [17]): Not significant |
| O=C(NC(=O)C1CCCCC1)NC1CCN(CCc2c[nH]c3ccccc23)CC1 | Not significant | 54 |  | 48 | 30 | 27 | 52 | 170 | 181 | 173 | 54 | Non significant, p>0.05 | Fall (Rattus norvegicus [15]): Not significant |
| O=C(Nc1cccc(C(F)(F)F)c1)NC1CCN(CCc2c[nH]c3ccccc23)CC1 |  |  |  |  |  |  |  |  |  | 208 |  |  | Fall (Rattus norvegicus [18]): Not significant; Fall (Rattus norvegicus [17]): Not significant; Fall (Rattus norvegicus [19]): Not significant |
| CN(C(=O)Nc1ccccc1)C1CCN(CCc2c[nH]c3ccccc23)CC1 |  | 44 | 26 |  |  |  |  | 168 | 180 | 174 | 38 |  | Fall (Rattus norvegicus [20]): 20%; Fall (Rattus norvegicus [5]; 50 mg/kg): 54%; Fall (Rattus norvegicus [9]; 50 mg/kg): 52% |
| Cc1cccc(C)c1NC(=O)NC1CCN(CCc2c[nH]c3ccccc23)CC1 |  |  |  |  |  |  |  |  |  |  |  |  | Activity (Rattus norvegicus [21]): <10 |
| O=C(NC(=O)c1ccccc1)NC1CCN(CCc2c[nH]c3ccccc23)CC1 |  | 51 | 38 | 49 | 36 |  | 49 | 178 | 171 | 179 | 48 | Not significant | Activity (Rattus norvegicus [1]): 48; Fall (Rattus norvegicus [14]): Not significant; Fall (Rattus norvegicus [20]): 21% |
| COc1ccccc1OCC(O)CN1CCC(NC(=O)Nc2ccccc2)CC1 (configuration not stated) |  |  |  | 27 |  |  |  |  |  | 212 |  |  | Fall (Rattus norvegicus [17]): Not significant; Fall (Rattus norvegicus [22]): -27% |
| O=C(NC(=O)c1cccs1)NC1CCN(CCCC(=O)c2ccc(F)cc2)CC1 | Not significant | 35 | 21 | 49 | 48 | 36 | 45 | 171 | 174 | 179 | 28 |  | Fall (Rattus norvegicus [23]): 16% |
| O=C(NC(=O)c1cccs1)NC1CCN(CCc2c[nH]c3ccccc23)CC1 | Not significant | 43 | 38 | 47 | 50 | 46 | 38 | 169 | 171 | 193 | 46 | Not significant |  |
| O=C(CCCN1CCC(NC(=S)Nc2ccccc2)CC1)c1ccccc1 |  |  |  |  |  |  |  |  |  |  |  |  | Activity (Rattus norvegicus [24]): 20 |
| O=C(Nc1ccc(Cl)c(Cl)c1)NC1CCN(CCCC(=O)c2ccccc2)CC1 |  |  |  | 35 |  |  | 35 |  |  | 169 |  |  | Fall (Rattus norvegicus [22]): 18% |
